{"source": "ChEMBL document CHEMBL3044819", "about": "“Structure-activity relationship in the interaction of substituted perinaphthenones with Mycosphaerella fijiensis” (J Agric Food Chem, 2009)", "note": "The source made the active and inactive calls. The rule behind the calls is not given here.", "data": [{"system": "Pseudocercospora fijiensis", "assay": "Antifungal activity against Pseudocercospora fijiensis assessed as inhibition of mycelial growth under 12 hr photoperiod measured after 8 days", "format": "functional, organism-based", "in_short": "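Microtiter well assay; inoculum adjusted to 2 × 10⁵ mycelial fragments/mL. Plates kept in an incubation chamber 1 m from white fluorescent tubes on a 12 h photoperiod. Mycelial growth was measured after 8 days, which is the logarithmic growth phase. IC₅₀ values were calculated from growth inhibition, with statistical analysis per Lazzaro et al. Benomyl and propiconazole were tested as reference fungicides.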", "values": [{"smiles": "COc1ccc2cccc3c2c1C=C([N+](=O)[O-])C3=O", "growth inhibition (GI)": "Active"}, {"smiles": "O=C1C=Cc2cccc3cccc1c23", "growth inhibition (GI)": "Active"}, {"smiles": "COC1=Cc2cccc3cccc(c23)C1=O", "growth inhibition (GI)": "inactive"}, {"smiles": "O=C1C=Cc2ccc(O)c3cccc1c23", "growth inhibition (GI)": "inactive"}, {"smiles": "COc1ccc2cccc3c2c1C=CC3=O", "growth inhibition (GI)": "inactive"}, {"smiles": "O=C1C(Cl)=Cc2cccc3cccc1c23", "growth inhibition (GI)": "Active"}, {"smiles": "O=C1C=Cc2c(O)ccc3cccc1c23", "growth inhibition (GI)": "inactive"}, {"smiles": "O=C1C(O)=Cc2cccc3cccc1c23", "growth inhibition (GI)": "inactive"}, {"smiles": "COC1=CC(=O)c2cccc3cccc1c23", "growth inhibition (GI)": "inactive"}, {"smiles": "O=C1C([N+](=O)[O-])=Cc2cccc3cccc1c23", "growth inhibition (GI)": "Active"}, {"smiles": "O=C1C(Br)=Cc2cccc3cccc1c23", "growth inhibition (GI)": "Active"}, {"smiles": "O=C1C=C(O)c2cccc3cccc1c23", "growth inhibition (GI)": "inactive"}, {"smiles": "COc1ccc2c3c(cccc13)C(=O)C=C2", "growth inhibition (GI)": "inactive"}]}]}
